The structures appear in SMILES notation.

The values below come from ChEMBL document CHEMBL4038327, “Inhibitory Kappa B Kinase α (IKKα) Inhibitors That Recapitulate Their Selectivity in Cells against Isoform-Related Biomarkers” (J Med Chem, 2017).

Data set [1] deals with T1, Inhibitor of nuclear factor kappa-B kinase subunit alpha (Homo sapiens, UniProt O15111).
T1 sequence (O15111 whole entry): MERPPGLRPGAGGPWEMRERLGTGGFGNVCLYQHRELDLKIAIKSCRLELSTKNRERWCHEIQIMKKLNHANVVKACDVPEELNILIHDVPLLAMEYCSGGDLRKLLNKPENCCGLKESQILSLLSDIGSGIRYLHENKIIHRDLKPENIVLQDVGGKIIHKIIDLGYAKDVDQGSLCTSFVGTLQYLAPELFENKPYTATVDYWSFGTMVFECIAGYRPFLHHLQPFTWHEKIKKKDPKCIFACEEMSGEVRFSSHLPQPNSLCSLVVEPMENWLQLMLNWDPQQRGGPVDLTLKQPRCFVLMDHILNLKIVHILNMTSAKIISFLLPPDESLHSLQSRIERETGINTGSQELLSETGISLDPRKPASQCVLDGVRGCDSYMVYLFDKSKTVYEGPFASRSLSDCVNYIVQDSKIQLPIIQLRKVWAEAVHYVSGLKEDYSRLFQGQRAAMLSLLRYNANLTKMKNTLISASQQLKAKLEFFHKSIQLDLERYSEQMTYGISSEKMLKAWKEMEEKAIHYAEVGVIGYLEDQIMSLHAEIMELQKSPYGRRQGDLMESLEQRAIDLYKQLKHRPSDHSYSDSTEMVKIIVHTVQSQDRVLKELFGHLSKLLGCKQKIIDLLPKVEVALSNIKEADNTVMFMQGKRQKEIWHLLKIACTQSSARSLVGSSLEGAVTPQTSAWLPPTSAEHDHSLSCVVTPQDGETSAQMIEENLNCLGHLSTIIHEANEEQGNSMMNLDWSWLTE
The data set is described as follows: Inhibition of recombinant human N-terminal GST-tagged IKKalpha (1 to 745 residues) expressed in baculovirus expression system using biotinylated IkBalpha as substrate after 60 mins by DELFIA.

In data set [2] the target is T2, Inhibitor of nuclear factor kappa-B kinase subunit beta (Homo sapiens, UniProt O14920).
T2 sequence (O14920 whole entry): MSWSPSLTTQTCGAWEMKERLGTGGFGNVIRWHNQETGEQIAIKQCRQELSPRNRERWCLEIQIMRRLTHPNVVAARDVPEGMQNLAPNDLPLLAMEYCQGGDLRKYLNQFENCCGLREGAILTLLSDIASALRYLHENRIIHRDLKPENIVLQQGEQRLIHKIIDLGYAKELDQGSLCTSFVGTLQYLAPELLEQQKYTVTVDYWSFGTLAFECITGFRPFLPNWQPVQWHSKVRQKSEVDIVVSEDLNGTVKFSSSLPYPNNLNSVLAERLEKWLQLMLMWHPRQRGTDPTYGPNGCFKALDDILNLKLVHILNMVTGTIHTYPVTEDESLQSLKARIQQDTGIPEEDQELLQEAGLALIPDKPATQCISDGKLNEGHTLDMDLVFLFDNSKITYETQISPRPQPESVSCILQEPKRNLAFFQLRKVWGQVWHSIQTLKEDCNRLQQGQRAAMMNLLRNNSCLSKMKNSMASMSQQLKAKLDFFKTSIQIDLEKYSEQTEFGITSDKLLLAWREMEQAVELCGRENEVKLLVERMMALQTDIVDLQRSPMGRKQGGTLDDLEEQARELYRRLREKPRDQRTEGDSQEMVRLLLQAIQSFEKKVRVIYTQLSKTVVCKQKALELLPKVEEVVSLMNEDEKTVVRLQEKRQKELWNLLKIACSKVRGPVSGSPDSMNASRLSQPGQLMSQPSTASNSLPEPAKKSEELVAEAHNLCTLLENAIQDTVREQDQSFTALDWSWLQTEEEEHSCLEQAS
The data set is described as follows: Inhibition of IKKbeta in human U2OS cells assessed as TNFalpha induced IkBalpha degradation at 100 uM preincubated for 1 hr followed by TNFalpha stimulation for 30 mins by Western blot analysis. Format: cell-based. The settings on record: 0.5 h. A digest of the protocol: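 U2OS cells were grown in McCoy's 5A medium at 37 °C under 5% CO2 and made quiescent by 24 h serum deprivation. They were then pretreated with compound before agonist stimulation in serum-free medium. Phospho-p100, IκBα levels and phospho-p65 (Ser536) were assessed by Western blot.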

`N#Cc1c[nH]c2nc(N)nc(-c3ccc(S(N)(=O)=O)cc3)c12`: the inhibition constant (Ki) (commonly a measure of affinity in units of concentration, obtained from inhibition or displacement) in data set [1] turned out to be 80 nM. The “inhibition (INH)” value in data set [2] is listed as “Active”.
